An excerpt weighted towards active compounds, which were near 1.7% of everything screened.
Scp1 inh: inhibitors of human Scp-1 phosphatase. Q9GZU7. Recombinant Scp1, phosphopeptide, malachite green phosphate absorbance. inhibition, % at 20 µM. hit rate 0.88% among 340,000. AID 493091;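 active = inhibition above about 50% at 20 µM, limit read from the data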;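 also: plate controls were DMSO wells with enzyme for no effect and wells lacking enzyme for full effect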
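Material – SCP-1 phosphatase catalytic domain, residues 76-261 · Buffer or medium – Acidic Tris acetate buffer with magnesium and detergent · Also added – Phospho 17-mer peptide substrate · Compound – single 20 µM dose, 1% DMSO · Times – 45 min room-temperature reaction, 5 min colour, 30 min stabiliser · Technique – Phosphate-binding colour reagent, absorbance read at 630 nm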
STEP inh: inhibitors of human striatal-enriched phosphatase STEP | P54829 | recombinant STEP, OMFP fluorogenic substrate, fluorescence | inhibition, % at 20 µM | hit rate 0.25% among 360,000;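 active = inhibition at 20 µM, scaled per plate between control wells, above about 37%, limit read from the data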;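 also: 0% = DMSO with enzyme and substrate and 100% = substrate only without enzyme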
Target sequence (P54829 whole entry, looked up): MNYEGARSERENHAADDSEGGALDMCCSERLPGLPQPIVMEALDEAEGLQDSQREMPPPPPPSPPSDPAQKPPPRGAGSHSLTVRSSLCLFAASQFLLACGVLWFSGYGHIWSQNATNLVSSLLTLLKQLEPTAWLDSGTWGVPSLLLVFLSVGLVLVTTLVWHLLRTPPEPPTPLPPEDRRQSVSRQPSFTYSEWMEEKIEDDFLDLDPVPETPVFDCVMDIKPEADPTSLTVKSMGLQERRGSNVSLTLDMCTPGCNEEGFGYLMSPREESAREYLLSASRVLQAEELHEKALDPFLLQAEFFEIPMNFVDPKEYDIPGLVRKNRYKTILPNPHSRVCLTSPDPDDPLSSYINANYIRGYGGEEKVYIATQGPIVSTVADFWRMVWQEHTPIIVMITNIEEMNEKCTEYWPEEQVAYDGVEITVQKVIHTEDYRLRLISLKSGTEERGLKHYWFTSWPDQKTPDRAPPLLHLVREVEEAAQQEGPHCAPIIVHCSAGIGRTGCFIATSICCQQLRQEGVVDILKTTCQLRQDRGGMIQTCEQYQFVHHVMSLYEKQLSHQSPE
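System: STEP (striatal-enriched tyrosine phosphatase) enzyme, cell-free; medium: Bis-Tris pH 6.0 buffer with DTT, detergent; dosing: 20 µM, 1% DMSO; times: reaction 20 min, ambient temperature; detection: fluorescence, 480/540 nm; read-out basis: normalized % inhibition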
LMPTP block: LMPTP (human) inhibition | P24666 | recombinant LMPTP-A, OMFP fluorogenic substrate, fluorescence intensity | inhibition, % at 20 µM | hit rate 0.22% among 360,000;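 active = compounds that cut the enzyme signal by at least half of the control window in the single-dose screen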;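 also: plate controls were DMSO wells with enzyme plus substrate for no effect and substrate without enzyme for full effect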
Target sequence (P24666 whole entry, looked up): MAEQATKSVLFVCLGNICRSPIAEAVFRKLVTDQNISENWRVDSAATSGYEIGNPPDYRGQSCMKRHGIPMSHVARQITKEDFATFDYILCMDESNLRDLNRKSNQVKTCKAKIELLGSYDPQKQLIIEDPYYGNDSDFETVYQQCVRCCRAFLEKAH
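Test system: LMPTP-A, protein tyrosine phosphatase of low molecular weight; Input: 0.625 nM enzyme; Incubation: 50 min dark incubation at room temperature; Signal: endpoint fluorescence intensity from OMFP dephosphorylation; Read-out basis: % inhibition versus control wells.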
Pemphigus Ab inh: human desmoglein-3 autoantibody binding inhibition | P32926 | DSG3-coupled beads, scFv-anti-DSG3-GFP binding, flow cytometry; stronger effect = lower value | binding (percent of control), % at 10 µM | hit rate 0.48% among 310,000;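 active = binding more than 3 SD below its plate's average and above zero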;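 also: hits lower antibody fragment binding to DSG3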
SUMO1 PPI mod: modulators of human SUMO1-mediated protein-protein interactions; P63165; SUMO1 binding to a labelled peptide, TR-FRET, 1 h; inhibition, % at 20 µM; hit rate 0.33% among 360,000; AID 602429; in the data active = inhibition above about 37%
Scp-1 conf: Scp-1 (human) inhibition, single-dose confirmed | recombinant SCP-1 catalytic domain, phosphate release, malachite green absorbance | hit rate 61% among 2,500 | inhibition, % at 20 µM | shares compounds with Scp1 inh;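 also: plate controls were DMSO with enzyme for no effect and buffer wells lacking enzyme for full effect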
Scp-1 MG ctr: interferes with malachite green readout, flagging false Scp-1 hits; Colorimetric interference counterscreen, malachite green absorbance 630 nm; apparent inhibition (interference), % at 20 µM; shares compounds with Scp1 inh; 2,500 tested, under 10 active;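 also: compounds added after enzyme reaction finished so only phosphate colour detection is probed; plate controls were DMSO wells with completed Scp-1 reaction for no effect and substrate wells lacking enzyme for full effect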
Scp1 DSF: binds human Scp-1, shifting its melting temperature; shares compounds with Scp1 inh; Recombinant SCP1, Sypro Orange thermal shift Tm; thermal shift relative to vanadate control, % at 40 µM; hit rate 25% among 1,500; AID 540329;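 active = substances whose mean melting-temperature shift, as a percentage of the reference inhibitor's shift, reaches about 5.3%, limit read from the data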;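 also: 0% = Tm of DMSO wells and 100% = Tm with sodium orthovanadate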
* hit, by the source's call; nt = no result shown.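 The calls were made as follows, unless noted: active = inhibition of at least 30% at 20 µM; inactive = the rest.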

SMILES | Scp1 inh | STEP inh | LMPTP block | Pemphigus Ab inh | SUMO1 PPI mod | Scp-1 conf | Scp-1 MG ctr | others
COCCCN=Cc1c(C)[nH]n(-c2ccc(Br)cc2Br)c1=O | 6.5 | -1.1 | -1.1 | 108.4 | -0.6 | nt | nt
Cn1cnc2c1c(=O)n(Cc1cccc(Cl)c1)c(=O)n2C | -15.4 | 0.5 | -1.0 | 100.0 | 3.8 | nt | nt
CN(C)c1ccc2nc3ccc(=[N+](C)C)cc-3sc2c1 | 10.0 | 3.9 | 13.5 | 102.2 | 5.2 | nt | nt
CCCn1c(N2CCN(CC(=O)c3c[nH]c4ccccc34)CC2)nc2c1c(=O)[nH]c(=O)n2C | 99.1* | -1.7 | -2.8 | 116.3 | 1.3 | -11.1 | -6.5
N#C/C(=C\c1ccc(OCc2ccc(C(=O)O)cc2)cc1)C(=O)NCc1ccccc1 | 90.7* | 19.0 | -0.8 | 89.3 | -15.9 | 80.8* | -10.9 | Scp1 DSF=-24.4
CC1NC(=O)NC1CCCCCC(=O)Nc1ccc(F)c(Cl)c1 (stereo not given) | -0.4 | 1.3 | -1.4 | 120.5 | 0.4 | 0.1 | -6.8
Cc1ccc(S(=O)(=O)N2[C@@H](c3ccc(C(C)(C)C)cc3)C(C(=O)O)=CC[C@H]2c2cccc(Cl)c2)cc1 | -12.4 | 1.4 | 2.5 | 96.9 | 32.4 | nt | nt
Cc1ccc2c(=O)cc(C(=O)NCCc3ccc(S(N)(=O)=O)cc3)oc2c1 | 94.9* | 2.6 | 23.9 | 99.7 | 2.1 | 69.5* | -12.8 | Scp1 DSF=4.6
CNc1ncnc2c1ncn2[C@H]1CN(Cc2cccs2)C[C@@H](CO)O1 | nt | -3.3 | 0.0 | nt | 2.3 | nt | nt
Cc1nn(-c2ccc(Cl)cc2)c2[nH]c(=O)c(CNCc3ccc4c(c3)OCO4)cc12 | -9.7 | -1.0 | -0.4 | 102.4 | 0.7 | nt | nt
c1ccc(CNc2nc(NCCc3ccncc3)c3sccc3n2)cc1 | nt | 3.9 | 87.0* | nt | -1.4 | nt | nt
O=C(N/N=C/c1ccncc1)c1nn(Cc2ccccc2)c(=O)c2ccccc12 | -0.4 | 1.2 | -0.9 | 108.7 | -11.3 | nt | nt
CS(=O)(=O)N1CCN(c2ccc([N+](=O)[O-])c(NCc3ccccc3)c2)CC1 | -3.4 | 3.7 | 1.7 | nt | -13.7 | nt | nt
COc1ccccc1OCCn1c(SCC(=O)O)nc2ccccc21 | 62.0* | 2.8 | -1.6 | 111.8 | 2.3 | 50.3* | -8.4 | Scp1 DSF=-15.6
COC(=O)[C@H](CC(C)C)NC(=O)NCCC1=CCCCC1 | 85.1* | -0.2 | -0.3 | 106.1 | 10.9 | -11.1 | -11.2
Cc1ccc(Cn2c(=N)c(C(=O)NCc3ccco3)cc3c(=O)n4ccccc4nc32)cc1 | 33.1 | 5.1 | 58.7* | 122.0 | -4.9 | nt | nt
CCC1CCCCN1S(=O)(=O)c1ccc2[nH]c(=O)ccc2c1 (stereo not given) | 58.0* | 1.3 | 12.1 | 97.7 | 1.8 | 49.2* | -0.5 | Scp1 DSF=3.4
Cc1nc(COC(=O)c2ccc(CO)cc2)cs1 | -0.3 | -0.5 | -1.8 | nt | -2.3 | nt | nt
Cc1nn(CC(=O)Nc2cccnc2)c(C)c1[N+](=O)[O-] | -4.1 | 11.7 | -0.1 | 95.2 | 4.5 | nt | nt
CC(Cc1c[nH]c2ccccc12)C(=O)NCc1ccco1 (stereo not given) | 103.5* | 0.4 | 0.4 | 100.3 | 60.3* | 59.8* | -15.8 | Scp1 DSF=-17.9
CN1CCN(C(=O)/C=C/c2c(F)cccc2Cl)CC1 | -2.0 | 2.1 | -2.3 | 99.7 | 3.7 | nt | nt
O=C(Cn1c(=O)oc2cc(S(=O)(=O)N3CCCC3)ccc21)NC1CCCCC1 | 19.1 | 8.4 | -1.3 | 97.2 | 2.3 | nt | nt
C/C(=N/NC(=O)c1ccncc1)c1cc2ccc(O)cc2oc1=O | 1.4 | -89.4 | -6.6 | nt | -25.7 | nt | nt
CCNC(=O)C1(C)CCN(C(=O)c2ccc(C(=O)OC)cc2)C1 (stereo not given) | nt | 2.6 | -1.2 | nt | 3.2 | nt | nt
CCc1n[nH]c(=S)n1/N=C/c1cc(Br)c(O)c(OC)c1 | 0.9 | -3.3 | -5.4 | 103.0 | 17.8 | nt | nt
SMILES | Scp1 inh | STEP inh | LMPTP block | Pemphigus Ab inh | SUMO1 PPI mod | Scp-1 conf | Scp-1 MG ctr | others
COc1ccc(C(=O)N/N=C/c2ccc(OC)c(CN3CCCc4ccccc43)c2)cc1 | 56.2* | 3.8 | 3.4 | 93.0 | -1.9 | -17.5 | -12.6
O=S(=O)(c1cc(Br)ccc1Br)N1CCCCCC1 | -5.5 | -0.7 | 1.4 | 116.0 | 2.5 | nt | nt
CCc1cccc(C)c1NC(=O)CSc1nc(C)c(C)o1 | 1.1 | -3.4 | -2.1 | 99.0 | -1.4 | nt | nt
C=CCCC(=O)Nc1nc(C)c(-c2csc(Nc3cc(OC)ccc3OC)n2)s1 | 3.5 | 0.6 | 1.3 | 109.3 | 0.1 | nt | nt
O=C(CCN1C(=O)/C(=C/c2ccc3c(c2)OCO3)SC1=S)NNC(=O)c1cccnc1 | 61.7* | 2.0 | 7.3 | 86.3 | -12.1 | 45.8* | -9.0 | Scp1 DSF=0.3
CC(=O)NC(NC(C)=O)c1ccc(N(C)C)cc1 | 52.3* | -0.6 | 0.0 | 97.0 | -2.9 | nt | nt
Cc1cc(C)c(S(=O)(=O)NCCSCc2ccco2)c(C)c1 | 53.3* | 2.4 | 2.9 | 100.1 | 3.9 | -8.1 | -17.5
CCOc1ccc(NC(=O)c2cccc(-n3cccc3)c2)cc1S(=O)(=O)N1CCOCC1 | nt | 8.0 | 21.6 | 72.9 | 56.6* | nt | nt
O=C(OCc1ccccc1)N1CCC2CC1c1cc(N3CCN(S(=O)(=O)c4cccc5ccccc45)CC3)ccc12 (stereo not given) | nt | 4.0 | 3.5 | nt | 2.7 | nt | nt
CCc1cccc(NC(=O)CCS(=O)(=O)c2ccc(Br)cc2)c1 | 86.2* | 10.4 | 2.3 | 99.8 | 38.5 | 64.8* | -21.4 | Scp1 DSF=-13.8
CCn1c(N2CCN(CC(=O)c3c(C)n(C)c4ccccc34)CC2)nc2c1c(=O)[nH]c(=O)n2C | 37.9 | -3.3 | -1.6 | 98.7 | -1.1 | nt | nt
CC(C)OCCCN(C)C1CCN(S(=O)(=O)c2ccc(-c3ccc(=O)[nH]n3)s2)CC1 | 50.7* | -3.9 | 1.6 | 102.1 | -19.5 | -25.2 | -20.0
Cc1ccccc1NC(=O)Cn1nnc(S(=O)(=O)c2ccc(C(C)(C)C)cc2)c1N | 106.0* | 20.9 | 47.6 | 110.5 | 9.9 | 75.8* | -18.9 | Scp1 DSF=-28.8
O=C1CCCN1CCCNS(=O)(=O)c1ccc(F)cc1F | -8.4 | 0.2 | -1.7 | 104.8 | -4.9 | -4.6 | -6.2
O=C1c2ccccc2C(=O)N1Cc1nn2c(-c3ccc(Cl)cc3)nnc2s1 | -4.8 | -0.8 | -0.2 | 58.7* | -0.9 | nt | nt
O=C(CSc1nc(-c2ccccc2)nc2ccc(F)cc12)Nc1ccc(C(=O)O)cc1 | 61.1* | 11.2 | 62.3* | 95.0 | -7.4 | 52.8* | -18.9 | Scp1 DSF=-0.7
Cn1c(NC(=O)c2ccccc2)cc(=O)n(C)c1=O | 0.3 | 0.0 | -0.7 | 91.1 | 4.0 | nt | nt
Cc1ccc(CSc2nnc(SCC(=O)N/N=C/c3c[nH]c4ccccc34)s2)cc1 | 42.0 | 11.5 | 32.5 | 104.3 | 18.5 | nt | nt
